Experimental data taken from ChEMBL document CHEMBL4425125, “Development of a Dual-Acting Antibacterial Agent (TNP-2092) for the Treatment of Persistent Bacterial Infections” (J Med Chem, 2016).
Converted amounts (≈) assume the structure as drawn.

Key:
Staphylococcus aureus [1] = experiment: Bactericidal activity against methicillin-resistant Staphylococcus aureus 67-0; assay type: functional
Staphylococcus aureus [2] = experiment: Antimicrobial activity against methicillin-resistant Staphylococcus aureus 67-0; assay type: functional
Staphylococcus aureus [3] = experiment: Antimicrobial activity against Staphylococcus aureus isogenic forms expressing rpoB H481Y and parC S80F mutant; assay type: functional
In short: (§1)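 MIC (μg/mL) on otherwise isogenic derivatives of S. aureus ATCC 29213 that carry the rifamycin-resistance allele rpoB H481Y and/or the quinolone-resistance alleles parC S80F and gyrA S84L. The wild-type parent is the reference strain. MICs were determined both by agar dilution and by broth dilution, tested side by side on the same panel.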

Staphylococcus aureus [4] = experiment: Antimicrobial activity against Staphylococcus aureus isogenic forms expressing parC S80F mutant; assay type: functional; in short: as §1
Staphylococcus aureus [5] = experiment: Antimicrobial activity against Staphylococcus aureus isogenic forms expressing rpoB H481Y mutant; assay type: functional
Staphylococcus aureus [6] = experiment: Antimicrobial activity against wild type Staphylococcus aureus; assay type: functional
Staphylococcus aureus [7] = experiment: Antimicrobial activity against Staphylococcus aureus isogenic forms expressing gyrA S84L and parC S80F mutant; assay type: functional; in short: as §1
Staphylococcus aureus [8] = experiment: Antimicrobial activity against Staphylococcus aureus isogenic forms expressing gyrA S84L mutant; assay type: functional
Staphylococcus aureus [9] = experiment: Antimicrobial activity against Staphylococcus aureus isogenic forms expressing rpoB H481Y and gyrA S84L mutant; assay type: functional
Staphylococcus aureus [10] = experiment: Antimicrobial activity against Staphylococcus aureus isogenic forms expressing rpoB H481Y/gyrA S84L/parC S80F mutant; assay type: functional; in short: as §1
Staphylococcus aureus [11] = experiment: Bactericidal activity against methicillin-sensitive Staphylococcus aureus 29213 infected in mouse macrophages assessed as induction of bacterial kill at 4 ug/ml in presence of 4 ug/ml rifampin after 24 hrs; assay type: functional
Streptococcus pneumoniae = experiment: Antimicrobial activity against Streptococcus pneumoniae clinical isolates by broth dilution method; assay type: functional
[12] = Inhibition of RIF-resistant Staphylococcus aureus RNA polymerase RpoB H481Y mutant assessed as reduction in RNA product formation
[13] = test system: Staphylococcus epidermidis; experiment: Antimicrobial activity against methicillin-resistant Staphylococcus epidermidis clinical isolates by broth dilution method; assay type: functional
Streptococcus agalactiae = experiment: Antimicrobial activity against Streptococcus agalactiae clinical isolates by broth dilution method; assay type: functional
Staphylococcus aureus [14] = experiment: Antimicrobial activity against methicillin-sensitive Staphylococcus aureus clinical isolates by broth dilution method; assay type: functional
[15] = test system: Staphylococcus epidermidis; experiment: Antimicrobial activity against methicillin-sensitive Staphylococcus epidermidis clinical isolates by broth dilution method; assay type: functional
Streptococcus pyogenes = experiment: Antimicrobial activity against Streptococcus pyogenes clinical isolates by broth dilution method; assay type: functional
[16] = Inhibition of wild type Staphylococcus aureus RNA polymerase assessed as reduction in RNA product formation
Staphylococcus aureus [17] = experiment: Antimicrobial activity against methicillin-resistant Staphylococcus aureus clinical isolates by broth dilution method; assay type: functional

Row | SMILES | MBC (Staphylococcus aureus [1]) [mg/L] | MIC (Staphylococcus aureus [2]) [mg/L] | MIC (Staphylococcus aureus [3]) [mg/L] | MIC (Staphylococcus aureus [4]) [mg/L] | MIC (Staphylococcus aureus [5]) [mg/L] | MIC (Staphylococcus aureus [6]) [mg/L] | MIC (Staphylococcus aureus [7]) [mg/L] | MIC (Staphylococcus aureus [8]) [mg/L] | MIC (Staphylococcus aureus [9]) [mg/L] | MIC (Staphylococcus aureus [10]) [mg/L] | also measured
1 | C[C@H]1COc2c(N3CCN(C)CC3)c(F)cc3c(=O)c(C(=O)O)cn1c23.C[C@H]1COc2c(N3CCN(C)CC3)c(F)cc3c(=O)c(C(=O)O)cn1c23.O [LEVOFLOXACIN] | 2 | 2 | 1 | 1 | 0.25 | 0.25 | 8 | 0.25 | 0.25 | 8 | 
2 | COc1c(N2C[C@@H]3CCCN[C@@H]3C2)c(F)cc2c(=O)c(C(=O)O)cn(C3CC3)c12 [MOXIFLOXACIN] |  |  |  |  |  |  |  |  |  |  | Activity (Staphylococcus aureus [11]): <=99.9%
3 | CO[C@H]1/C=C/O[C@@]2(C)Oc3c(C)c(O)c4c(O)c(c(/C=N/N5CCN(C)CC5)c(O)c4c3C2=O)NC(=O)/C(C)=C\C=C\[C@H](C)[C@H](O)[C@@H](C)[C@@H](O)[C@@H](C)[C@H](OC(C)=O)[C@@H]1C [RIFAMPIN] | 2 (≈ 2.43 µM) | 0.008 (≈ 0.00972 µM) | > 250 | 0.008 (≈ 0.00972 µM) | > 250 | 0.008 (≈ 0.00972 µM) | 0.008 (≈ 0.00972 µM) | 0.008 (≈ 0.00972 µM) | > 250 | > 250 | MIC (Streptococcus pneumoniae): 0.12 to 1 mg/L (≈ 0.146 to 1.22 µM); MIC50 (Streptococcus pneumoniae): 0.25 mg/L (≈ 0.304 µM); MIC90 (Streptococcus pneumoniae): 0.25 mg/L (≈ 0.304 µM); IC50 [12]: > 25 µM; MIC [13]: >=0.004 - 4 ug ml-1; MIC50 ([13]; Staphylococcus epidermidis): 0.015 mg/L (≈ 0.0182 µM); MIC90 ([13]; Staphylococcus epidermidis): > 4 mg/L; MIC (Streptococcus agalactiae): 0.03 to 2 mg/L (≈ 0.0365 to 2.43 µM); MIC50 (Streptococcus agalactiae): 0.12 mg/L (≈ 0.146 µM); MIC90 (Streptococcus agalactiae): 0.12 mg/L (≈ 0.146 µM); MIC50 (Staphylococcus aureus [14]): 0.015 mg/L (≈ 0.0182 µM); MIC90 (Staphylococcus aureus [14]): 0.015 mg/L (≈ 0.0182 µM); MIC50 [15]: 0.015 mg/L (≈ 0.0182 µM); MIC90 [15]: 0.015 mg/L (≈ 0.0182 µM); MIC50 (Streptococcus pyogenes): 0.06 mg/L (≈ 0.0729 µM); MIC90 (Streptococcus pyogenes): 0.12 mg/L (≈ 0.146 µM); IC50 [16]: 0.015 µM; MIC (Staphylococcus aureus [17]): 0.008 to 4 mg/L (≈ 0.00972 to 4.86 µM); MIC50 (Staphylococcus aureus [17]): 0.015 mg/L (≈ 0.0182 µM); MIC90 (Staphylococcus aureus [17]): 0.015 mg/L (≈ 0.0182 µM)
4 | CN[C@H](CC(C)C)C(=O)N[C@H]1C(=O)N[C@@H](CC(N)=O)C(=O)N[C@H]2C(=O)N[C@H]3C(=O)N[C@H](C(=O)N[C@H](C(=O)O)c4cc(O)cc(O)c4-c4cc3ccc4O)[C@H](O)c3ccc(c(Cl)c3)Oc3cc2cc(c3O[C@@H]2O[C@H](CO)[C@@H](O)[C@H](O)[C@H]2O[C@H]2C[C@](C)(N)[C@H](O)[C@H](C)O2)Oc2ccc(cc2Cl)[C@H]1O [VANCOMYCIN] | 1 (≈ 0.69 µM) | 1 (≈ 0.69 µM) |  |  |  |  |  |  |  |  | 
